# Measured values published in ChEMBL document CHEMBL5724801, “EUbOPEN Chemogenomics Library - Multiplex” (2024).
# “And” between values parts separate entries of the source, which are not always exact repeats. Equal values may be shown once.
# Tested on: U2OS
# Assay: Multiplex assay against U2OS
# Assay type: toxicity, cell-based
# Details: human
# Summary of the method: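 Values for tubulin, mitochondrial-mass and membrane-permeability phenotypes are per cents of cells with healthy nuclei. These cells were identified by CellPathfinder machine-learning gating of live cells that had been stained at seeding with Hoechst33342, BioTracker Green Microtubule Cytoskeleton Dye, MitoTracker Red and Annexin V Alexa Fluor 680 and imaged on a CQ1 microscope at 37°C and 5% CO2 after compound addition. The gating first set Hoechst high-intensity objects apart from normal cells, then split normal cells into healthy, pyknosed or fragmented nuclei, and pyknosed cells into mitotic or apoptotic.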
# [1] = 12 h, 1 µM, compound concentration 1 uM
# [2] = 12 h, 10 µM, compound concentration 10 uM
# [3] = 24 h, 1 µM, compound concentration 1 uM
# [4] = 24 h, 10 µM, compound concentration 10 uM
# [5] = 48 h, 1 µM, compound concentration 1 uM
# [6] = 48 h, 10 µM, compound concentration 10 uM
structure (smiles),measurement,setting,value
O=C(NCCNCC(O)COc1ccc(O)cc1)N1CCOCC1.O=C(NCCNCC(O)COc1ccc(O)cc1)N1CCOCC1.O=C(O)/C=C/C(=O)O (stereo unspecified) [XAMOTEROL FUMARATE],Population Apoptotic (%),[1],71% and 83%
same,Population Fragmented Nuclei (%),[1],27% and 19%
same,Population Healthy Nuclei (%),[1],66% and 68%
same,Population Hoechst High Intensity Objects (%),[1],2% and 3%
same,Population Membrane Permeable-Phenotype (%),[1],6% and 13%
same,Population Mitochondria Different-Phenotype (%),[1],1%
same,Population Mitotic Cells (%),[1],28% and 16%
same,Population Normal (%),[1],97% and 96%
same,Population Pyknosed Nuclei (%),[1],5% and 11%
same,Population Tubulin-Different-Phenotype (%),[1],2% and 5%
same,Total Cell Count,[1],265 and 110
same,Population Apoptotic (%),[2],92% and 100%
same,Population Fragmented Nuclei (%),[2],28% and 15%
same,Population Healthy Nuclei (%),[2],60% and 73%
same,Population Hoechst High Intensity Objects (%),[2],0% and 4%
same,Population Membrane Permeable-Phenotype (%),[2],6% and 4%
same,Population Mitochondria Different-Phenotype (%),[2],2% and 3%
same,Population Mitotic Cells (%),[2],7% and 0%
same,Population Normal (%),[2],99% and 95%
same,Population Pyknosed Nuclei (%),[2],11%
same,Population Tubulin-Different-Phenotype (%),[2],4% and 7%
same,Total Cell Count,[2],239 and 118
same,Population Apoptotic (%),[3],85% and 80%
same,Population Fragmented Nuclei (%),[3],24% and 18%
same,Population Healthy Nuclei (%),[3],68% and 69%
same,Population Hoechst High Intensity Objects (%),[3],0% and 1%
same,Population Membrane Permeable-Phenotype (%),[3],5% and 10%
same,Population Mitochondria Different-Phenotype (%),[3],0% and 4%
same,Population Mitotic Cells (%),[3],15% and 20%
same,Population Normal (%),[3],99% and 98%
same,Population Pyknosed Nuclei (%),[3],6% and 11%
same,Population Tubulin-Different-Phenotype (%),[3],1% and 5%
same,Total Cell Count,[3],312 and 129
same,Population Apoptotic (%),[4],89% and 78%
same,Population Fragmented Nuclei (%),[4],22% and 16%
same,Population Healthy Nuclei (%),[4],66% and 70%
same,Population Hoechst High Intensity Objects (%),[4],1%
same,Population Membrane Permeable-Phenotype (%),[4],6%
same,Population Mitochondria Different-Phenotype (%),[4],2%
same,Population Mitotic Cells (%),[4],10% and 21%
same,Population Normal (%),[4],98%
same,Population Pyknosed Nuclei (%),[4],10% and 12%
same,Population Tubulin-Different-Phenotype (%),[4],2% and 6%
same,Total Cell Count,[4],270 and 152
same,Population Apoptotic (%),[5],90% and 91%
same,Population Fragmented Nuclei (%),[5],18% and 23%
same,Population Healthy Nuclei (%),[5],75% and 62%
same,Population Hoechst High Intensity Objects (%),[5],1% and 2%
same,Population Membrane Permeable-Phenotype (%),[5],4% and 6%
same,Population Mitochondria Different-Phenotype (%),[5],2% and 3%
same,Population Mitotic Cells (%),[5],9% and 8%
same,Population Normal (%),[5],98% and 97%
same,Population Pyknosed Nuclei (%),[5],6% and 13%
same,Population Tubulin-Different-Phenotype (%),[5],2% and 4%
same,Total Cell Count,[5],472 and 171
same,Population Apoptotic (%),[6],89% and 94%
same,Population Fragmented Nuclei (%),[6],18% and 17%
same,Population Healthy Nuclei (%),[6],68% and 73%
same,Population Hoechst High Intensity Objects (%),[6],1% and 2%
same,Population Membrane Permeable-Phenotype (%),[6],2% and 4%
same,Population Mitochondria Different-Phenotype (%),[6],1% and 4%
same,Population Mitotic Cells (%),[6],10% and 5%
same,Population Normal (%),[6],98% and 97%
same,Population Pyknosed Nuclei (%),[6],12% and 9%
same,Population Tubulin-Different-Phenotype (%),[6],2% and 6%
same,Total Cell Count,[6],392 and 206
